Calls of active or inactive are those of the source. No cut-off for these calls is given here.
Experiments:
RAW264.7 [1] = assay: Cytotoxicity against mouse RAW264.7 cells assessed as reduction in cell viability at 50 uM after 48 hrs by MTT assay; type: cell-based; details: raw264.7, 48 h
Outline: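 RAW264.7 cells seeded at 2 x 10⁵/well and grown 24 h, then exposed to 25 or 50 µM (ethanol ≤1%) for 48 h. MTT 0.5 mg/mL added for 2 h at 37 °C, formazan dissolved in DMSO, OD read at 595 nm. Viability given relative to untreated control, mean SD.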

Peritoneal macrophage = assay: Cytotoxicity against C57/BL6 mouse peritoneal macrophages assessed as reduction in cell viability at 50 uM after 48 hrs by MTT assay; type: cell-based
[2] = Antioxidant activity assessed as DPPH radical scavenging activity after 30 mins by spectrophotometric method; type: functional
Outline: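 Left 30 min at room temperature in the dark and absorbance read at 510 nm. IC50 taken graphically from the linear range of the concentration versus scavenging plot. Run twice, each in triplicate.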

RAW264.7 [3] = assay: Antiinflammatory activity in mouse RAW264.7 cells assessed as inhibition of LPS/IFNgamma-induced NO production by measuring NO levels incubated with LPS/IFNgamma for 1 hr followed by compound addition measured after 48 hrs by Griess assay (reference value: 55 +/- 2.6 microM); type: functional
RAW264.7 [4] = assay: Antiinflammatory activity in mouse RAW264.7 cells assessed as inhibition of LPS-induced CCL-2 production by measuring CCL-2 levels incubated with LPS for 1 hr followed by compound addition measured after 48 hrs by ELISA (reference value: 12.73 +/- 0.10 ng/ml); type: functional
J774.A1 = assay: Antiinflammatory activity in mouse J774A.1 cells assessed as inhibition of LPS-induced IL-1beta production by measuring IL-1beta levels incubated with LPS for 1 hr followed by compound addition measured after 24 hrs by ELISA (reference value: 382.3 +/- 50 pg/ml); type: functional
RAW264.7 [5] = assay: Antiinflammatory activity in mouse RAW264.7 cells assessed as inhibition of LPS-induced IL-6 production by measuring IL-6 levels incubated with LPS for 1 hr followed by compound addition measured after 48 hrs by ELISA (reference value: 2.9 +/- 0.3 ng/ml); type: functional
RAW264.7 [6] = assay: Antiinflammatory activity in mouse RAW264.7 cells assessed as inhibition of LPS-induced IL-12 production by measuring IL-12 levels incubated with LPS for 1 hr followed by compound addition measured after 48 hrs by ELISA (reference value: 4839.2 +/- 2.2 pg/ml); type: functional
RAW264.7 [7] = assay: Antiinflammatory activity in mouse RAW264.7 cells assessed as inhibition of LPS-induced TNFalpha production by measuring TNFalpha levels incubated with LPS for 1 hr followed by compound addition measured after 48 hrs by ELISA (reference value: 58.6 +/- 7.4 ng/ml); type: functional
RAW264.7 [8] = assay: Immunomodulatory activity in LPS-stimulated mouse RAW264.7 cells assessed as decrease in CD80 expression at 50 uM incubated with LPS for 1 hr followed by compound addition measured after 24 hrs by flow cytometry; type: functional, cell-based
Outline: (§1)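 RAW 264.7 cells (4 x 10⁵/well, triplicate) given E. coli LPS 1 µg/mL for 1 h, then treated at 50 µM for 24 h. Cells Fc-blocked with anti-CD16/32 and stained with FITC anti-CD80, anti-CD86 or anti-MHC II (I-A^b). Two independent experiments.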

RAW264.7 [9] = assay: Immunomodulatory activity in LPS-stimulated mouse RAW264.7 cells assessed as decrease in MHC-2 expression at 50 uM incubated with LPS for 1 hr followed by compound addition measured after 24 hrs by flow cytometry; type: functional, cell-based; outline: as §1
RAW264.7 [10] = assay: Antiinflammatory activity in mouse RAW264.7 cells assessed as inhibition of LPS/IFNgamma-induced NO production at 50 uM incubated with LPS/IFNgamma for 1 hr followed by compound addition measured after 48 hrs by Griess assay relative to control; type: functional
Murine T-cell line = assay: Antiproliferative activity against Con-A-induced T cells isolated from splenocytes of C57/BL6 mouse at 50 uM incubated with Con-A for 1 hr followed by compound addition measured after 72 hrs by MTT assay; type: functional, cell-based
Outline: (§2)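 C57BL/6 splenocytes (1x10⁵/well) cultured in RPMI 1640 with 10% FBS. Stimulated 1 h with Con A 5 µg/mL (T cells) or E. coli LPS 1 µg/mL (B cells) at 37°C, 5% CO₂. Treated at 50 µM and cultured 72 h more, then read by MTT. Expressed as % proliferation relative to untreated stimulated cells.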

B-cell line = assay: Antiproliferative activity against LPS-induced B cells isolated from splenocytes of C57/BL6 mouse at 50 uM incubated with LPS for 1 hr followed by compound addition measured after 72 hrs by MTT assay; type: functional, cell-based; outline: as §2
RAW264.7 [11] = assay: Immunomodulatory activity in LPS-stimulated mouse RAW264.7 cells assessed as decrease in CD86 expression at 50 uM incubated with LPS for 1 hr followed by compound addition measured after 24 hrs by flow cytometry; type: functional, cell-based; outline: as §1
Mus musculus [12] = assay: Antiinflammatory activity in Balb/c mouse ear edema model assessed as inhibition of croton oil-induced ear edema at 0.1 mg/ear administered topically immediately post croton oil treatment and measured after 4 hrs relative to control; type: functional
Outline: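 Female Balb/c mice 8–10 weeks old (n = 6/group). 20 µL of 2.5% v/v croton oil applied to the inner surface of the right ear, acetone vehicle to the left. Treatment given topically straight after, 0.1 mg/ear in 20 µL, with acetone as negative control. Killed at 4 h and 6 mm plugs taken from both ears. Edema read as right minus left ear plug weight, mean S.D.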

Mus musculus [13] = assay: Antiinflammatory activity in croton oil-induced Balb/c mouse ear edema model assessed as inhibition of leucocyte infiltration at 0.1 mg/ear administered topically immediately post croton oil treatment and measured after 4 hrs by hematoxylin and eosin staining based light microscopic method; type: functional, organism-based
Outline: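 Ear plugs from the 4 h croton oil edema test in Balb/c mice were fixed 24 h in 70% ethanol, kept in 10% formalin, paraffin-embedded and cut at 4 µm. Sections stained with H&E and leucocyte infiltration judged qualitatively by light microscopy at 400x.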

Mus musculus [14] = assay: Effect on IL-1beta production in ear tissue of croton oil-induced Balb/c mouse ear edema model at 0.1 mg/ear administered topically immediately post croton oil treatment by ELISA; type: functional, organism-based
Outline: (§3)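 Half of each ear plug from the 4 h croton oil edema test (topical 0.1 mg/ear) was homogenized in extraction buffer (BSA 0.5%, PMSF 0.1%, […], EDTA 10mM, aprotinin 20kIU/ml) and spun at 440g for 15 min at 4 °C. IL-1β, IL-6 or CCL-2 in the supernatant measured by ELISA.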

Mus musculus [15] = assay: Inhibition of myeloperoxidase activity in ear tissue of croton oil-induced Balb/c mouse ear edema model at 0.1 mg/ear administered topically immediately post croton oil treatment by spectrophotometric method; type: functional, organism-based
Outline: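 Ear tissue homogenized in PBS and the pellet resuspended in 0.5% HTAB, then given 3 freeze/thaw cycles. Cleared supernatant mixed 1:1 with 6 mM o-phenylenediamine in 10 mM citrate pH 4.5, with 20% H₂O₂ added. Stopped after 15 min with 1 M H₂SO₄ and read spectrophotometrically.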

Mus musculus [16] = assay: Inhibition of IL-6 production in ear tissue of croton oil-induced Balb/c mouse ear edema model at 0.1 mg/ear administered topically immediately post croton oil treatment by ELISA; type: functional, organism-based; outline: as §3
Mus musculus [17] = assay: Inhibition of CCL-2 production in ear tissue of croton oil-induced Balb/c mouse ear edema model at 0.1 mg/ear administered topically immediately post croton oil treatment by ELISA; type: functional, organism-based; outline: as §3

Compound	Activity (RAW264.7 [1])	Activity (Peritoneal macrophage)	IC50 [2]	Activity (RAW264.7 [3])	Activity (RAW264.7 [4])	Activity (J774.A1)	Activity (RAW264.7 [5])	Activity (RAW264.7 [6])	Activity (RAW264.7 [7])	Activity (RAW264.7 [8])	Activity (RAW264.7 [9])	inhibition at 50 µM (RAW264.7 [10])	Activity (Murine T-cell line)	Activity (B-cell line)	also measured
O=[N+]([O-])c1ccc(/C=N/c2ccccc2S)cc1	Toxic	Toxic	–	–	–	–	–	–	–	–	–	–	–	–	–
O=C(O)c1ccc(/C=N/Nc2ccccc2)cc1	Toxic	Toxic	–	–	–	–	–	–	–	–	–	–	–	–	–
COc1ccc(/C=N/Nc2ccccc2)c(O)c1	Toxic	Toxic	–	–	–	–	–	–	–	–	–	–	–	–	–
O=[N+]([O-])c1ccc(N/N=C/c2cc(Br)ccc2O)c([N+](=O)[O-])c1	Toxic	Toxic	–	–	–	–	–	–	–	–	–	–	–	–	–
COc1ccc(/C=N/Nc2ccc([N+](=O)[O-])cc2[N+](=O)[O-])cc1O	Toxic	Toxic	–	–	–	–	–	–	–	–	–	–	–	–	–
COc1ccc(/C=N/c2ccccc2O)cc1O	–	–	34.5 µM	8.1 µM	9.7 ng/mL	120.3 pg/mL	2.4 ng/mL	7.7 pg/mL	60.5 ng/mL	Active	inactive	90%	–	–	–
Oc1ccccc1/C=N/c1ccccc1O	–	–	35.9 µM	5.9 µM	7.2 ng/mL	62.3 pg/mL	2.5 ng/mL	5.5 pg/mL	58.4 ng/mL	inactive	inactive	90%	Active	Active	–
O=C(O)c1ccc(/C=N/Nc2ccc([N+](=O)[O-])cc2[N+](=O)[O-])cc1	Toxic	Toxic	–	–	–	–	–	–	–	–	–	–	–	–	–
COc1ccc(/C=N/c2ccccc2O)cc1	–	–	45.8 µM	4.8 µM	7.9 ng/mL	88.2 pg/mL	2.1 ng/mL	4.7 pg/mL	44.2 ng/mL	Active	inactive	90%	Active	Active	Activity (RAW264.7 [11]): Active; inhibition (INH) (Mus musculus [12]): 40%; inhibition of leucocyte infiltration (qualitative) (Mus musculus [13]): Active; Activity (Mus musculus [14]): inactive; inhibition (Mus musculus [15]): Active; inhibition (Mus musculus [16]): Active; inhibition (Mus musculus [17]): Active
O=C(O)c1ccc(/C=N/c2ccccc2O)cc1	–	–	36.6 µM	9.5 µM	3.7 ng/mL	53.4 pg/mL	2.2 ng/mL	12.7 pg/mL	30.6 ng/mL	Active	inactive	90%	Active	Active	Activity (RAW264.7 [11]): Active; inhibition (INH) (Mus musculus [12]): 40%; inhibition of leucocyte infiltration (qualitative) (Mus musculus [13]): Active; Activity (Mus musculus [14]): inactive; inhibition (Mus musculus [15]): Active; inhibition (Mus musculus [16]): Active; inhibition (Mus musculus [17]): Active
O=C(O)c1ccccc1/C=N/c1ccccc1O	–	–	34.1 µM	22.6 µM	6.1 ng/mL	76.7 pg/mL	2.3 ng/mL	34 pg/mL	57.4 ng/mL	inactive	inactive	–	Active	Active	–
C[C@@H]1C[C@H]2[C@@H]3CCC4=CC(=O)C=C[C@]4(C)[C@@]3(F)[C@@H](O)C[C@]2(C)[C@@]1(O)C(=O)CO [DEXAMETHASONE]	–	–	–	–	–	–	–	–	–	–	–	–	–	–	inhibition (INH) (Mus musculus [12]): 90%; inhibition of leucocyte infiltration (qualitative) (Mus musculus [13]): Active
Oc1ccc(/C=N/c2ccccc2O)c(O)c1	–	–	49.1 µM	14.6 µM	5.5 ng/mL	188.3 pg/mL	2.3 ng/mL	9.3 pg/mL	44.8 ng/mL	Active	inactive	90%	–	–	–

From ChEMBL document CHEMBL4152358, “In vitro and in vivo anti-inflammatory properties of imine resveratrol analogues” (Bioorg Med Chem, 2018)
